The nature of series [1]: Pilot mouse pharmacokinetic study. Type of series: in vivo, BALB/c mice. As to conditions: mice; for gross toxicity after single IV dose: single low-dose 10 mg/kg IV.
Series [2] is described as follows: Tolerability of repeated daily IP injection in mice. Format: in vivo. As to conditions: 10 sequential daily IP injections, 10 mg/kg (34 in 100% DMSO). The procedure, abridged:
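Mice got 10 sequential daily IP injections of test compound dissolved in 100% DMSO. They were monitored for clinical adverse signs.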

The text below walks through data of paper PMC8404201 (Journal of Medicinal Chemistry, 2021).

Entries after “also recorded” stand apart in the source; their conditions may differ. Bounds are passed on as bounds.

As to `CN(C)c1ccc2cc(-c3cc(Cl)cc(Cl)c3)c(N)nc2c1` [Compound 27, 3-[3,5-Dichlorophenyl]-N^7,N^7-dimethylquinoline-2,7-diamine], the “gross toxicity after single IV dose” value in series [1] is reported as “no gross toxicity”. For the same compound, the “tolerability / adverse events after repeated daily IP injection” value in series [2] is “not observed; also recorded: tolerable”.

With `CN(C)c1ccc2cc(-c3cn(C)c4ccccc34)c(N)nc2c1` [Compound 34, 3-[3-(N-Methylindolyl)-N^7,N^7-dimethyl]-2,7-quinolinediamine], in series [1] (PO vs IV, 10 mg/kg), the “apparent oral bioavailability (F)” value is under 20%. Moreover, the “gross toxicity after single IV dose” value in series [1] is given as “no gross toxicity”. For the same compound, the “tolerability / adverse events after repeated daily IP injection” value in series [2] was “toxic”.
